Published values of several laboratories.
Target: SRSF protein kinase 3 (SRPK3, Homo sapiens, UniProt Q9UPE1)

SMILES	read-out	action	technique	concentration	quantity	value
Cn1c2c(Cl)c(Cl)ccc2c2cc(N)[nH]c(=O)c21	thermal stability	–	DSF	10 µM	ΔTm	0.3 °C
CNC(=O)c1cc(Oc2ccc(NC(=O)Nc3ccc(Cl)c(C(F)(F)F)c3)cc2)ccn1	enzyme activity	inhibitor	–	0.3 µM	inhibition	-7%
Cc1ccc(NC(=O)c2ccc(C)c(C(F)(F)F)c2)cc1C#Cc1nn(C2CCC(O)CC2)c2ncnc(N)c12 (centres unmarked)	cell-free assay	–	–	10 µM	remaining signal	56%
Cn1c2c(c3ccccc31)C(C#N)C(C)(C)NC2=O (centres unmarked)	thermal stability	–	DSF	10 µM	ΔTm	0.2 °C
CN(C)C(=O)Cn1cc(-c2nc(C3(c4ccc(-c5cnc(N)nc5)cc4)CC3)no2)cn1	cell-free assay	–	competition with immobilised ligand	1 µM	remaining binding	100%
Cc1cc(NC(=O)c2cccc3cc(-c4cccc5[nH]nc(N)c45)ccc23)ccc1F	enzyme activity	inhibitor	–	0.1 µM	activity vs control	113%
Cc1ccc(Nc2nccc(N(C)c3ccc4c(C)n(C)nc4c3)n2)cc1S(N)(=O)=O	enzyme activity	inhibitor	–	0.3 µM	inhibition	-13%
CNCc1ccccc1-c1csc([C@H](C)Nc2nc(C)nc3cc(OC)c(OC)cc23)c1	cell-free assay	–	competition with immobilised ligand	1 µM	remaining binding	89%
Cn1c2c(Cl)c(Cl)ccc2c2cc[nH]c(=O)c21	thermal stability	–	DSF	10 µM	ΔTm	0.2 °C
Cc1cnc(NC2CCOCC2)nc1-n1cnc(C(=O)NC(CN)c2cc(F)cc(Cl)c2)c1 (centres unmarked)	enzyme activity	inhibitor	radiometric	1 µM	remaining activity	114%
O=C(NS(=O)(=O)c1ccc(NCC2CCOCC2)c([N+](=O)[O-])c1)c1ccc(N2CCN(Cc3ccc(C(F)(F)F)cc3-c3ccc(Cl)cc3)CC2)cc1Oc1cnc2[nH]ccc2c1	cell-free assay	–	competition with immobilised ligand	1 µM	remaining binding	100%
CCOc1cc(-c2nncn2C)ccc1Nc1ncc2cc(C)nc(NCC(C)(C)C)c2n1	enzyme activity	inhibitor	FRET	1 µM	inhibition	< 15%
CCCOc1ccc(OC)c(F)c1C(=O)c1ccc(C(=O)N[C@@H]2CNC[C@H]2NC(=O)c2ccc3[nH]ncc3c2)cc1	enzyme activity	inhibitor	–	10 µM	remaining activity	77%
CCN(CC)CCNC(=O)c1c(C)[nH]c(/C=C2\C(=O)Nc3ccc(F)cc32)c1C	enzyme activity	inhibitor	–	10 µM	inhibition	15%
CS(=O)(=O)NCC[C@H](NC(=O)c1cncc2c1cnn2-c1ccc(F)cc1)c1ccnc(S(C)(=O)=O)c1	cell-free assay	–	competition with immobilised ligand	1 µM	remaining binding	100%
COc1cc2ncnc(Nc3ccc(Oc4ccccc4)c(C)c3C)c2cc1OC	enzyme activity	inhibitor	–	1 µM	inhibition	5%
Cc1cc(NC(=O)c2cccc(S(F)(F)(F)(F)F)c2)cc(-n2ccn3nc(-c4cccnc4)cc23)c1	cell-free assay	–	competition with immobilised ligand	1 µM	remaining binding	100%
CC(C)(C)c1nc2c(s1)c1nc(N)ncc1c1ccc(NS(=O)(=O)c3c(F)cccc3F)c(F)c12	enzyme activity	inhibitor	radiometric	1 µM	remaining activity	97%
CCC(=O)N[C@@H]1CC[C@H](C(=O)N(C)c2ccc(-c3nc4ccccc4o3)cc2)C1	cell-free assay	–	competition with immobilised ligand	1 µM	remaining binding	100%
CC/C(=N\NC(=O)NCc1cccc(O)c1)c1ccc(O)c(C)c1O	enzyme activity	inhibitor	–	0.1 µM	inhibition	-2.9%
